Hits are enriched below; roughly 2.8% of the tested compounds scored in any of these assays.
ARFGAP1 inhibitor: inhibitors of rat ARFGAP1 GAP activity, primary screen, biochemical, fluorescence polarization, GDP tracer | Arfgap1-stimulated ARF1 GTP hydrolysis, GDP FP detection | inhibition, % at 16.5 µM | 360,000 compounds, 0.26% hits | AID 651572, 2012;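 active means inhibition above a per-plate limit, mean inhibition of low control wells plus 3 SD, cut at about 25% in these data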
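Repeats: one replicate per compound; assay system: rat Arfgap1 catalytic domain, aa 1-136; times: enzyme reaction 120 min at 25 °C after 20 min preincubation; detection: FP of antibody-bound GDP Alexa 633 tracer, ex 620/em 688 nm; benchmarks: high control wells lacking Arfgap1, low control full reaction with DMSO; reagent: human ARF1(Δ1-17)-GTP substrate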
PAFAH1B2 FP inh: PAFAH1B2 enzyme inhibitors, primary screen, biochemical, fluorescence polarization, human | Platelet-activating factor acetylhydrolase IB subunit alpha2 (Homo sapiens), P68402 | AID 492953, 2010 | 340,000 compounds, 1.2% hits | recombinant PAFAH1B2, FP-rhodamine activity probe | inhibition, % at 3.39 µM;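 active means inhibition above the mean of all tested compounds plus 3 SD, cut at about 24% in these data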
Target sequence (P68402 whole entry, looked up): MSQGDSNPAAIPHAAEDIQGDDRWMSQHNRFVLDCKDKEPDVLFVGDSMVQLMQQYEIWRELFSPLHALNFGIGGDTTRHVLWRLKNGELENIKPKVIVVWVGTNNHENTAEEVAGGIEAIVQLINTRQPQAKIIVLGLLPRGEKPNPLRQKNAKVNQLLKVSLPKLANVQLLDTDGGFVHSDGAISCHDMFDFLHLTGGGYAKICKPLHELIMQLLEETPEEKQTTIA
pPAFAH FP inh: pPAFAH enzyme inhibitors, primary screen, biochemical, fluorescence polarization, human. Platelet-activating factor acetylhydrolase (Homo sapiens), Q13093. recombinant pPAFAH, FP-rhodamine probe fluorescence polarization. AID 463082, 2010. 330,000 compounds, 1.5% hits. inhibition, % at 3.39 µM;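 active means inhibition above the mean inhibition across the screen plus 3 SD, cut at about 25% in these data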;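 further: inhibitors block binding of the rhodamine activity-based probe so polarization drops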
PAFAH2 FP inh: PAFAH2 enzyme inhibitors, primary screen, biochemical, fluorescence polarization, human | Platelet-activating factor acetylhydrolase 2, cytoplasmic (Homo sapiens), Q99487 | recombinant PAFAH2, FP-rhodamine activity probe | inhibition, % at 3.39 µM | 340,000 compounds, 0.99% hits;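 active means inhibition above the mean over all tested compounds plus 3 SD, cut at about 30% in these data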;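 further: inhibitors block probe labeling of enzyme so polarization drops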
PAFAH1B3 inh: PAFAH1B3 enzyme inhibitors, primary screen, biochemical, fluorescence polarization, human; Platelet-activating factor acetylhydrolase IB subunit alpha1 (Homo sapiens), Q15102; recombinant PAFAH1B3, FP-rhodamine probe; inhibition, % at 3.39 µM; 340,000 compounds, 0.28% hits;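 active means inhibition above the screen-wide average of all tested compounds plus 3 SD, cut at about 25% in these data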
ASAP1 inh: inhibitors of human ASAP1 ArfGAP activity, primary screen, biochemical, fluorescence polarization; Arf-GAP with SH3 domain, ANK repeat and PH domain-containing protein 1 (Homo sapiens), …; ASAP1-stimulated ARF1 GTP hydrolysis, GDP FP detection; inhibition, % at 16.5 µM; 360,000 compounds, 0.19% hits; AID 624377, 2012; in the data active means inhibition above about 25%
Target sequence (Q9ULH1 325-724 limits assumed): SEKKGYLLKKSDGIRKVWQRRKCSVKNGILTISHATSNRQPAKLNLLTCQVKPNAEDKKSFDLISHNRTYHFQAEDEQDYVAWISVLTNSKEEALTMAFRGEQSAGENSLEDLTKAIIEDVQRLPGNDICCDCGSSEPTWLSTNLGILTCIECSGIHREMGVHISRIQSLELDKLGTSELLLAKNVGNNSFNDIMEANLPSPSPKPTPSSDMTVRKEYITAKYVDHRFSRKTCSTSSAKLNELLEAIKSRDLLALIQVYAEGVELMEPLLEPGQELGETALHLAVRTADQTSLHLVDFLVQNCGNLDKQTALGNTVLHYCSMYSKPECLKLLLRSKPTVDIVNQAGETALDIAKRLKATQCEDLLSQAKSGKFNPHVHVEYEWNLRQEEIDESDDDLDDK
A number is an active result; . = inactive; / = no result given.

SMILES	ARFGAP1 inhibitor	PAFAH1B2 FP inh	pPAFAH FP inh	PAFAH2 FP inh	PAFAH1B3 inh	ASAP1 inh
Cc1ccc(C(C)C)c(OCC(=O)NNC(=O)Cc2ccc(S(=O)(=O)N3CCOCC3)s2)c1	.	.	.	.	.	.
CC(NC(=O)COC(=O)/C=C/c1cccc(C(F)(F)F)c1)c1ccccc1 (stereo unspecified)	.	.	.	.	.	.
COc1ccc(Nc2nc(Nc3ccc(OC)cc3)nc(SC3=NCCS3)n2)cc1	.	.	34	.	.	.
COc1ccc(NC(=O)COC(=O)C2C3CC4OC(=O)C2C4C3)cc1 (stereo unspecified)	.	.	.	.	.	.
O=c1oc(-c2ccccc2[N+](=O)[O-])nc2ccccc12	.	.	.	45	.	.
Cc1[nH]n2c(=O)cc(-c3ccc([N+](=O)[O-])cc3)nc2c1-c1ccccc1	.	.	33	.	.	.
Cc1c(NC(=O)C23CC4CC(CC(C)(C4)C2)C3)c(=O)n(-c2ccccc2)n1C	.	35	.	50	.	.
COc1ccc(OC)c(NC(=O)COC(=O)CCC2CCCC2)c1	.	.	33	.	.	.
Cc1cc(C)cc(N(CC(=O)Nc2ccc(C)cc2Cl)S(=O)(=O)c2c(C)[nH]c(=O)[nH]c2=O)c1	.	.	.	.	.	.
O=C(NNC(=O)c1ccccc1O)c1cc2ccccc2o1	.	.	26	.	.	.
CN(CC(=O)NCc1ccc(F)cc1)Cc1ccc(Br)cc1	.	25	.	.	.	.
COc1cc(/C=C2\S/C(=N/S(=O)(=O)c3ccc(C)cc3)NC2=O)c([N+](=O)[O-])cc1OC	.	.	.	.	.	.
Nc1nn(S(=O)(=O)c2ccccc2)cc1-c1ccc([N+](=O)[O-])cc1	.	32.0	.	.	.	.
C[C@H]1CN([C@@H](C)CO)C(=O)CCCn2nncc2CO[C@@H]1CN(C)C(=O)c1ccccc1	.	/	/	/	/	.
CCOC(=O)C1CCCN(C(=O)c2cccc(S(=O)(=O)N(C)c3ccc(OC)cc3)c2)C1 (stereo unspecified)	.	.	/	.	.	.
N/C(=N\OC(=O)CCCOc1ccccc1)c1ccc(Br)cc1	.	81	.	.	.	.
Cc1ccc(S(=O)(=O)Nc2cccnc2)cc1C	.	.	.	.	.	.
N#Cc1c(Nc2ccccc2)c(C=NCCN2CCOCC2)c[nH]c1=O	.	.	29	.	.	.
CC1(C)C=Cc2c(c3c(c4c(=O)c(-c5ccc(O)cc5)coc24)OC(C)(C)CC3)O1	.	.	26	.	.	.
Cc1nn(CC(=O)NNC(=S)NCC2CCCO2)c(C)c1Br (stereo unspecified)	.	.	28	.	.	.
CCOC(=O)c1c(-c2ccc(-c3ccccc3)cc2)csc1NC(=O)C1C2CCC(O2)C1C(=O)O (stereo unspecified)	.	.	28	.	.	.
CN(CC(=O)Nc1ccc(F)cc1)C(=O)c1cc(-c2ccco2)nc2ccccc12	.	.	27	.	.	.
CCN(C1CCCCC1)S(=O)(=O)c1ccc(S(=O)(=O)NCc2ccncc2)cc1	.	.	.	.	.	.
O=c1c(Cc2ccc(Cl)cc2)c(O)ccn1Cc1cccc(Cl)c1	.	.	.	.	.	.
CCOC(=O)CC(=O)CSc1nc(N)c(C#N)c(-c2ccc(F)cc2)c1C#N	.	.	28	.	.	.
SMILES	ARFGAP1 inhibitor	PAFAH1B2 FP inh	pPAFAH FP inh	PAFAH2 FP inh	PAFAH1B3 inh	ASAP1 inh
N#CC1=C(N)Oc2c(ccc3cccnc23)C1c1cccnc1 (stereo unspecified)	.	.	.	.	.	.
O=[N+]([O-])c1cc(-n2cnnn2)ccc1N1CCC(Cc2ccccc2)CC1	.	.	28	.	.	.
O=C(Cc1ccc(S(=O)(=O)N2CCOCC2)s1)Nc1cc(Cl)ccc1Cl	.	.	27.6	41.2	.	.
Cc1cccc(C(O)c2ncc(-c3ccc(C(F)(F)F)cc3)[nH]2)c1C (stereo unspecified)	.	/	/	/	/	.
COCCCNC(=O)CCc1ccc(S(=O)(=O)Nc2ccc(C)cc2)cc1	.	.	.	.	.	.
O=C(CSCc1ccc(F)cc1)NCc1ccc2c(c1)OCO2	.	.	.	.	.	.
CN(C(=O)CSc1nnc(-c2ccc(Cl)cc2)n1C)C1CCS(=O)(=O)C1 (stereo unspecified)	.	.	.	.	.	.
CC(C)N=c1scc(-c2cccs2)n1/N=C/c1ccc(O)c(O)c1O	.	.	68	.	.	.
COc1ccc(-c2cc3ccccc3oc2=O)cc1NC(=O)c1ccc([N+](=O)[O-])o1	.	.	24.9	.	.	.
COc1ccc(CNC(=O)COC(=O)CCOc2ccccc2)cc1	.	.	.	.	.	.
COc1ccccc1N1CCN(C(=O)c2noc(C(C)C)c2[N+](=O)[O-])CC1	/	.	.	.	.	/
COc1ccccc1OCC(=O)OCC(=O)NC1CCCCC1	.	.	.	.	.	.
CSCC[C@H](NS(=O)(=O)c1ccc(C)cc1)C(=O)N1CCC(C(=O)N[C@@H](Cc2ccc(O)cc2)C(=O)O)CC1	.	.	.	.	.	.
Cc1c(S(=O)(=O)c2ccccn2)c(N)n(Cc2ccccc2)c1C	.	/	.	/	/	.
NS(=O)(=O)c1ccc(N=Nc2ccc(O)c3ncccc23)cc1	.	.	26.8	.	.	.
COc1cccc(/C=N/NC(=O)c2cc3c(OC)ccc(OC)c3[nH]2)c1O	.	28.8	.	.	39.5	.
COC/C=C/C1=CC2=CC(=O)C(C)(OC(=O)c3ccco3)C(=O)C2=CO1 (stereo unspecified)	/	/	53	/	/	/
O=C(O)c1ccccc1C(=O)OCc1c(-c2ccccc2)ncc2ccccc12	.	.	.	.	.	.
Cc1ccc(NC(=S)Nc2nc(CC(=O)Nc3ccccc3)cs2)cc1	.	.	.	.	.	.
CN(C)S(=O)(=O)c1ccc(C(=O)OCC(=O)NCc2ccco2)cc1	.	.	.	.	.	.
O=C(O)c1ccccc1NS(=O)(=O)c1ccc(N/N=C/c2ccc(O)c(O)c2)c([N+](=O)[O-])c1	.	59	/	72	58	.
COC(=O)Cc1c(C)c2ccc(OCC(=O)NC3CCS(=O)(=O)C3)cc2oc1=O (stereo unspecified)	.	.	.	.	.	.
CC(NC(N)=O)C12CC3CC(CC(C3)C1)C2 (stereo unspecified)	.	26	.	.	.	.
N/C(=N\OC(=O)CCCOc1ccccc1)c1ccccc1	.	29	.	.	.	.
O=C1C=CC(=C(c2ccc(O)cc2)c2ccc(O)cc2)C=C1	.	24	.	.	.	.
CCc1cc2ccccc2nc1SCC(=O)Nc1cc(OC)c(OC)cc1C(=O)O	.	.	33.2	.	.	.
